Test results reported in PMC3700807 (Planta medica, 2011).
In brackets after ≈: the same amount, converted by molar mass.

What was measured:
[1] = tested on: Aspergillus fumigatus (ATCC 204305); test: Antimicrobial susceptibility assay, A. fumigatus; type: cell-based; settings: Aspergillus fumigatus
Outline: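 Broth-dilution susceptibility test in medium with 5% Alamar Blue for growth detection. Amphotericin B was the drug control in each assay. IC50 (50% inhibition vs controls) was curve-fitted from duplicate readings. MIC is the lowest concentration with no detectable growth. For MFC, 5 μL from each clear well was moved to agar and incubated until growth appeared.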

[2] = tested on: Leishmania donovani amastigotes in THP1 macrophage cultures; test: Antileishmanial macrophage-amastigote assay; type: cell-based; settings: Leishmania donovani, THP-1, read-out: Leishmania donovani Macrophage-Amastigotes IC50, amastigotes in THP1 macrophage cultures; mean ± S.D. of three observations
[3] = tested on: Candida albicans (ATCC 90028); test: Antimicrobial susceptibility assay, C. albicans; type: cell-based; settings: Candida albicans
Outline: (§1)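 Yeasts were tested by a modified CLSI broth-dilution method, with growth monitored by optical density. Amphotericin B was the drug control in each assay. IC50 (50% inhibition vs controls) was curve-fitted from duplicate readings. MIC is the lowest concentration allowing no detectable growth. For MFC, 5 μL from each clear well was plated on agar and incubated until growth was seen.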

[4] = tested on: Cryptococcus neoformans (ATCC 90113); test: Antimicrobial susceptibility assay, C. neoformans; type: cell-based; settings: Cryptococcus neoformans
Outline: as §1

[5] = tested on: Leishmania donovani axenic amastigotes; test: Antileishmanial assay, axenic amastigotes; type: cell-based; settings: Leishmania donovani, 72 h, read-out: Leishmania donovani Axenic Amastigotes IC90
[6] = Cytotoxicity to PMA transformed THP1 cells; type: cell-based; settings: human, PMA transformed THP1 cells
[7] = tested on: Plasmodium falciparum D6 (chloroquine-sensitive clone); test: In vitro antiplasmodial assay; type: cell-based; settings: Plasmodium falciparum, D6, read-out: P. falciparum D6 IC50
[8] = tested on: Plasmodium falciparum W2 (chloroquine-resistant clone); test: In vitro antiplasmodial assay; type: cell-based; settings: Plasmodium falciparum, W2, read-out: P. falciparum W2 IC50
[9] = tested on: methicillin-resistant S aureus (MRSA, ATCC 33591); test: Antimicrobial susceptibility assay, MRSA; type: cell-based, Staphylococcus aureus; settings: Staphylococcus aureus, ATCC33591|MRSA
Outline: (§2)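 Bacteria were tested by a modified CLSI broth-dilution method, with growth read as optical density. Ciprofloxacin was the drug control in each assay. IC50 (50% inhibition relative to controls) was fitted from duplicate readings. MIC is the lowest concentration with no detectable growth. For MBC, 5 μL from each clear well was transferred to agar and incubated until growth appeared.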

[10] = tested on: Mycobacterium intracellulare (ATCC 23068); test: Antimicrobial susceptibility assay, M. intracellulare; type: cell-based; settings: Mycobacterium intracellulare
Outline: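 Mycobacterium intracellulare (ATCC 23068) was tested by a modified broth susceptibility method, with growth detected in medium containing 5% Alamar Blue. IC50 was fitted against untreated controls from duplicate readings. MIC was taken as the lowest concentration with no detectable growth. For MBC, clear wells were subcultured onto agar and incubated until growth appeared. Ciprofloxacin was included as the drug control in each assay.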

[11] = tested on: Staphylococcus aureus (ATCC 29213); test: Antimicrobial susceptibility assay, S. aureus; type: cell-based; settings: Staphylococcus aureus
Outline: as §2

[12] = tested on: Plasmodium falciparum D6 (chloroquine-sensitive clone); settings: data reported previously; cited from earlier work
[13] = tested on: Leishmania donovani promastigotes; test: Antileishmanial assay, promastigotes; type: cell-based; settings: Leishmania donovani, 72 h, read-out: Leishmania donovani Promastigotes IC90
VERO cells = VERO cells cytotoxicity; data reported previously; cited from earlier work
[14] = tested on: Plasmodium falciparum W2 (chloroquine-resistant clone); settings: data reported previously; cited from earlier work

`C[C@@H]1[C@H](O)[C@@H](C)/C=C/C=C/C=C/C=C/C=C/C=C/C=C/[C@H](O[C@@H]2O[C@H](C)[C@@H](O)[C@H](N)[C@@H]2O)C[C@@H]2O[C@](O)(C[C@@H](O)C[C@@H](O)[C@H](O)CC[C@@H](O)C[C@@H](O)CC(=O)O[C@H]1C)C[C@H](O)[C@H]2C(=O)O` [Amphotericin B, reference compound] gave an IC50 ([1]; ATCC204305, read-out: A. fumigatus IC50) of 0.72 µg/mL (≈ 0.779 µM), an MFC ([1]; ATCC204305, read-out: A. fumigatus MFC) of 2.5 µg/mL (≈ 2.71 µM) and an MIC ([1]; ATCC204305, read-out: A. fumigatus MIC) of 1.25 µg/mL (≈ 1.35 µM). It also gave an IC50 [2] of 0.14 ± 0.02 µg/mL (≈ 0.152 µM), an IC50 ([3]; ATCC90028, read-out: C. albicans IC50) of 0.13 µg/mL (≈ 0.141 µM) and an MFC ([3]; ATCC90028, read-out: C. albicans MFC) of 0.63 µg/mL (≈ 0.682 µM). It also gave an IC50 ([4]; ATCC90113, read-out: C. neoformans IC50) of 0.32 µg/mL (≈ 0.346 µM), an MFC ([4]; ATCC90113, read-out: C. neoformans MFC) of 1.25 µg/mL (≈ 1.35 µM) and an MIC ([4]; ATCC90113, read-out: C. neoformans MIC) of 1.25 µg/mL (≈ 1.35 µM). It also gave an IC90 [5] of 0.97 ± 0.14 µg/mL (≈ 1.05 µM), an IC50 [6] of 3.34 ± 0.41 µg/mL (≈ 3.61 µM) and an IC90 [6] of 8.05 ± 1.33 µg/mL (≈ 8.71 µM).
`C[C@@H]1CC[C@H]2[C@@H](C)C(=O)O[C@@H]3O[C@@]4(C)CC[C@@H]1[C@]32OO4` [Artemisinin] showed an IC50 [7] of 0.016 µg/mL (≈ 0.0567 µM) and an IC50 [8] of 0.017 µg/mL (≈ 0.0602 µM).
Compound `CCN(CC)CCCC(C)Nc1ccnc2cc(Cl)ccc12` (centres unmarked) [Chloroquine] has an IC50 [7] of 0.017 µg/mL (≈ 0.0531 µM) and an IC50 [8] of 0.14 µg/mL (≈ 0.438 µM).
`O=C(O)c1cn(C2CC2)c2cc(N3CCNCC3)c(F)cc2c1=O` [Ciprofloxacin, reference compound] gave an IC50 ([9]; read-out: MRSA IC50) of 0.08 µg/mL (≈ 0.241 µM), an MBC ([9]; read-out: MRSA MBC) of 1 µg/mL (≈ 3.02 µM) and an MIC ([9]; read-out: MRSA MIC) of 0.25 µg/mL (≈ 0.754 µM). For the same compound, the IC50 ([10]; ATCC23068, read-out: M. intracellulare IC50) was 0.25 µg/mL (≈ 0.754 µM), the MBC ([10]; ATCC23068, read-out: M. intracellulare MBC) was over 20 µg/mL and the MIC ([10]; ATCC23068, read-out: M. intracellulare MIC) was 0.5 µg/mL (≈ 1.51 µM). It also gave an IC50 ([11]; ATCC29213, read-out: S. aureus IC50) of 0.1 µg/mL (≈ 0.302 µM) and an MBC ([11]; ATCC29213, read-out: S. aureus MBC) of over 20 µg/mL.
For `C[C@@H]1N[C@H](CCCCCCCCCCc2cc(CCCCCCCCCC[C@@H]3CC[C@H](O)[C@@H](C)N3)c3[n+](c2)CCC3)CC[C@H]1O` [Compound 2, prosopilosidine], the IC50 [2] is listed as 3.23 ± 0.54 µg/mL, the “P. falciparum D6 IC50” value [12] is listed as 0.039 ± 0.002 µg/mL and the IC90 [13] is listed as 4.17 ± 0.54 µg/mL. For the same compound, the IC90 [5] was 25.4 ± 5.3 µg/mL, the “VERO IC50” value (VERO cells) was over 23.8 µg/mL and the “P. falciparum W2 IC50” value [14] was 0.095 ± 0.002 µg/mL. The IC50 [6] was 9.49 ± 2.25 µg/mL and the IC90 [6] was over 20 µg/mL.
